Measured values from different studies.

For `CC(C)(C)c1cnc(CSc2cnc(NC(=O)C3CCN(CCCCCCCSc4cccc5c4C(=O)N(C4CCC(=O)NC4=O)C5=O)CC3)s2)o1` (stereo not shown), the viability was 76.7% (HH; cell growth or viability; CCK-8; 0.15 µM).
The EC50 of `CN(C)C1CCCN(C(=O)/C=C/c2nn(CC3CCCC3)c3ncnc(N)c23)C1` (stereo not shown) is reported as greater than 30 µM (OE33; cell growth or viability; resazurin; 5 days).
The cell death of `O=C(Nc1ccccc1)Nc1ccc(Oc2nnc(-c3ccc(Cl)cc3)c3ccccc23)cc1` is reported as 94.7% (HepG2; cell growth or viability; MTT; 0.625 µM).
`Nc1ncnc2c1c(/C=C/C(=O)N1CCCC1)nn2CC1CCCC1` has an EC50 of greater than 30 µM (OE33; cell growth or viability; resazurin; 5 days).
For `CC(=O)c1nn(-c2ccc(C)cc2)/c(=N/N=C(\C)c2ccc(NC(=O)c3ccccc3)cc2)s1`, the viability was 5.09% (HepG2; cell growth or viability; MTT; 0.312 µM).
`CC(=NNC(=O)c1ccncc1)c1ccc(Nc2nnc(-c3ccc(Cl)cc3)c3ccccc23)cc1` gave a cell death of 64.7% (HepG2; cell growth or viability; MTT; 0.312 µM).
With `C=CC(=O)NC1CCN(c2ncc3ncnc(Nc4ccc(Oc5ccc6c(c5)ncn6C)c(C)c4)c3n2)CC1` the EC50 was 0.0152 µM (SW 1116; cell growth or viability).
For `CNc1ncc2c(/C=C/C(=O)N3CCC(OC)CC3)nn(Cc3ccccc3C(F)(F)F)c2n1`, the EC50 was 11.4 µM (OE33; cell growth or viability; resazurin; 5 days).
`CC(C)(C)c1cnc(CSc2cnc(NC(=O)C3CCN(CCCCCCCCSc4cccc5c4CN(C4CCC(=O)NC4=O)C5=O)CC3)s2)o1` (stereo not shown) has a viability of 0% (HH; cell growth or viability; CCK-8; 0.5 µM).
The EC50 of `Nc1ncnc2c1c(/C=C/C(=O)N1CCC(CCO)CC1)nn2CC1CCCC1` is reported as greater than 30 µM (OE33; cell growth or viability; resazurin; 5 days).
The viability of `CC(C)(C)c1cnc(CSc2cnc(NC(=O)C3CCN(CCCCCSc4cccc5c4CN(C4CCC(=O)NC4=O)C5=O)CC3)s2)o1` (stereo not shown) is reported as 96.6% (HH; cell growth or viability; CCK-8; 1 nM).
`CN(C)C1CCN(C(=O)/C=C/c2nn(CC3CCCC3)c3ncnc(N)c23)CC1` gave an EC50 of greater than 30 µM (OE33; cell growth or viability; resazurin; 5 days).
The viability of `CC(=O)c1nn(-c2ccccc2Cl)/c(=N/N=C(\C)c2ccc(NC(=O)c3ccccc3)cc2)s1` is reported as 30.2% (HepG2; cell growth or viability; MTT; 0.156 µM).
`CC(C)(C)c1cnc(CSc2cnc(NC(=O)C3CCN(CCCCSc4cccc5c4C(=O)N(C4CCC(=O)NC4=O)C5=O)CC3)s2)o1` (stereo not shown) has a viability of 36.9% (HH; cell growth or viability; CCK-8; 0.15 µM).
For `CC(=NNC(=O)c1ccccc1O)c1ccc(Nc2nnc(-c3ccc(Cl)cc3)c3ccccc23)cc1`, the cell death was 84.2% (HepG2; cell growth or viability; MTT; 5 µM).
For `CNc1ncc2c(/C=C/C(=O)N3CCCC3)nn(CC3CCCC3)c2n1`, the EC50 was greater than 30 µM (OE33; cell growth or viability; resazurin; 5 days).
The IC50 of `O=C(Nc1ccccc1)Nc1cc(Br)cc(C(F)(F)F)c1` is reported as 8.01 µM (LAD2; degranulation).
For `CNc1ncc2c(/C=C/C(=O)N3CCC(OC)CC3)nn(Cc3ccccc3C)c2n1`, the EC50 was 7.84 µM (OE33; cell growth or viability; resazurin; 5 days).
`CC(=NNC(=O)c1cccnc1)c1ccc(Nc2nnc(-c3ccc(Cl)cc3)c3ccccc23)cc1` gave a cell death of 96.8% (HepG2; cell growth or viability; MTT; 10 µM).
For `CNc1ncc2c(/C=C/C(=O)N3CCOCC3)nn(CC3CCCC3)c2n1`, the EC50 was greater than 30 µM (OE33; cell growth or viability; resazurin; 5 days).
`CCOC(=O)c1nn(-c2cccc(Cl)c2)/c(=N/N=C(\C)c2ccc(NC(=O)c3ccc(Cl)cc3)cc2)s1` has a viability of 2.59% (HepG2; cell growth or viability; MTT; 1.25 µM).
For `O=C(Nc1ccc(Oc2nnc(-c3ccc(Cl)cc3)c3ccccc23)cc1)c1cccc([N+](=O)[O-])c1`, the cell death was 93.8% (HepG2; cell growth or viability; MTT; 10 µM).
`O=C(Nc1ccc(C(F)(F)F)cc1)Nc1cccc([N+](=O)[O-])c1` has an IC50 of 0.37 µM (LAD2; degranulation).
For `CC(C)(C)c1cnc(CSc2cnc(NC(=O)C3CCN(C(=O)COCCOCCSc4cccc5c4C(=O)N(C4CCC(=O)NC4=O)C5=O)CC3)s2)o1` (stereo not shown), the viability was 7.67% (HH; cell growth or viability; CCK-8; 1 µM).
With `CC(=NNC(=O)c1ccccc1Br)c1ccc(Nc2nnc(-c3ccc(Cl)cc3)c3ccccc23)cc1` the cell death was 95.6% (HepG2; cell growth or viability; MTT; 5 µM).
With `CC(C)(C)c1cnc(CSc2cnc(NC(=O)C3CCN(C(=O)CCCSc4cccc5c4C(=O)N(C4CCC(=O)NC4=O)C5=O)CC3)s2)o1` (stereo not shown) the viability was 86.7% (HH; cell growth or viability; CCK-8; 0.25 µM).
For `CCOC(=O)c1nn(-c2cccc(Cl)c2)/c(=N/N=C(\C)c2ccc(NC(=O)c3ccccc3)cc2)s1`, the viability was 25.9% (HepG2; cell growth or viability; MTT; 0.156 µM).
`CC(=O)Nc1ccc(Oc2nnc(-c3ccc(Cl)cc3)c3ccccc23)cc1` gave a cell death of 92.9% (HepG2; cell growth or viability; MTT; 1.25 µM).
The IC50 of `O=C(Nc1ccccc1)Nc1cccc(Br)c1` is reported as 22.1 µM (LAD2; degranulation).
`CC(=NNC(=S)Nc1ccccc1)c1ccc(Nc2nnc(-c3ccc(Cl)cc3)c3ccccc23)cc1` gave a cell death of 95.1% (HepG2; cell growth or viability; MTT; 5 µM).
The viability of `CC(C)(C)c1cnc(CSc2cnc(NC(=O)C3CCN(CCCCCCCCSc4cccc5c4C(=O)N(C4CCC(=O)NC4=O)C5=O)CC3)s2)o1` (stereo not shown) is reported as 10.7% (HH; cell growth or viability; CCK-8; 0.2 µM).
